Bioassay records deposited in PubChem by Broad Institute.
DENV2 CPE rescue = DENV2-induced cell death inhibition; DENV2-infected cells, cytopathic effect rescue, plate reader; CPE inhibition, % at 9.99 µM; 1.7% of 350,000 active; AID 651640; in the data active = CPE inhibition above about 20%, passing the limit was not always enough; inconclusive = no clear call, values can overlap the other calls; tested in BHK-21 cells;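 also: 0% = median of neutral control wells and 100% = median of positive control wells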
E-selectin induc = induces E-selectin expression in human endothelial cells; activation, % at 7.58 µM; 0.37% of 260,000 active; AID 686992; P16581; HUVEC E-selectin immunofluorescence imaging; normalized: neutral wells 0, TNF-alpha wells 100;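 active = mean E-selectin-positive cell signal at least 10% of the positive control, reached in at least 60% of replicates, without over 20% cell loss; inconclusive = no rule given, readout overlaps actives, possibly toxicity-flagged; inactive = the rest, including those meeting only one limit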
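Test system: HUVEC; input: 3,000 HUVEC/well; measured by: immunofluorescence imaging; read-out: % PE-positive cells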
FGF22 binding = shifts melting point of recombinant human FGF22. Q9HCT0. recombinant FGF22 thermal shift, SYPRO orange fluorescence; percent of sucrose octasulfate shift, DMSO zero. activity (Tm shift, normalised), % at 9.99 µM. 1.5% of 340,000 active;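 active = mean Tm shift, scaled 0 neutral to 100 positive control, at about 1.3% or above, every replicate too, limit read from the data; inconclusive = no clear call, values can overlap the other calls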
Target sequence (Q9HCT0 whole entry, looked up): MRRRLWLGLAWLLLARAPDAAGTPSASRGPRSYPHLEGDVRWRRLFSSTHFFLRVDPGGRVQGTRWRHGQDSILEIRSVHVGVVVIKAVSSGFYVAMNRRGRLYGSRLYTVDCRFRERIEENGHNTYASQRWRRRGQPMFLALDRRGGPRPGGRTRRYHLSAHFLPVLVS
ERAP1 HTS inh = inhibitors of human ERAP1 aminopeptidase; Q9NZ08; recombinant ERAP1, Leu-AMC fluorescence, 60 min; inhibition, % at 10.7 µM; 0.15% of 340,000 active; AID 652197;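 active = mean replicate inhibition of at least 30%, or all replicates individually reaching that 30% level; inactive = mean below 30% and not every replicate reaching it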;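 also: 0% = neutral control wells and 100% = L-leucinethiol positive control wells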
F508del corr = correctors of CFTR F508del function in bronchial epithelial cells | CFBE cells, YFP halide quenching; stimulated with forskolin plus potentiator P3; % fluorescence drop versus neutral controls | activity (quench increase), % at 7.58 µM | 0.36% of 350,000 active;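 active = mean added fluorescence quench of at least 8% versus neutral control, with both replicates also reaching 8%; inconclusive = only one of the mean or replicate conditions met; inactive = mean below 8% and not both replicates reaching 8%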;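 also: cells transiently co-express mutant CFTR-F508del with the halide-sensitive YFP; corrector assay measuring rescue of mutant channel to the surface after 24 h compound exposure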
* = called active by the depositor; ? = inconclusive; nt = no result shown. Rows were chosen to be rich in hits. Some 3.7% of all compounds tested hit in one or more screens of this group.

SMILES	DENV2 CPE rescue	E-selectin induc	FGF22 binding	ERAP1 HTS inh	F508del corr
COc1ccc(S(=O)(=O)N(C)C[C@H]2Oc3ccc(NS(C)(=O)=O)cc3CC(=O)N([C@H](C)CO)C[C@@H]2C)cc1	15	nt	0	0	-4
CO[C@@H]1CN(C)C(=O)c2cc(NC(=O)c3cnccn3)ccc2OC[C@H](C)N(CCc2ccccc2)C[C@@H]1C	-1	0	0	0	3
COCC(=O)N1CC2(CCN(Cc3ccccc3)CC2)c2c([nH]c3cc(OC)ccc23)[C@H]1CO	-7	1	0	4	13*
N#Cc1ccc(CN2CCN(C(=O)CC(NC(=O)c3ccccc3)c3ccccc3)CC2)cc1 (configuration not stated)	63*	0	0	-7	0
COc1ccc2c(c1)CC/C2=N\OC(=O)c1ccccc1C	nt	-1	0	1	0
COc1ccc(-c2ccc([C@H]3[C@@H](CO)N4CCCCN(CC5CCOCC5)C[C@@H]34)cc2)cc1	24*	0	0	-1	0
CC(=O)N1CCc2c(sc(NC(=O)C3CC3)c2-c2nc3ccccc3s2)C1	?	0	0	-6	-1
C[C@H]1CN([C@@H](C)CO)C(=O)c2cccc(NC(=O)Nc3ccc(C(F)(F)F)cc3)c2O[C@H]1CN(C)Cc1ccc2c(c1)OCO2	6	0	-1	1	2
CCOC(=O)C1=C(O)C(=O)N(Cc2cccnc2)C1c1ccc(C)cc1 (configuration not stated)	10	2	44*	-4	-1
CCCCC1=CC2=CC(=O)C(C)(OC(=O)CC)C(=O)C2=CN1c1ccc(OC)cc1 (configuration not stated)	-2	0	0	2	2
COCC(=O)Nc1ccc2c(c1)C(=O)N(C)C[C@@H](OC)[C@H](C)CN(C(C)=O)[C@H](C)CO2	102*	0	0	1	0
CCCc1cc(=O)oc2cc(C)cc(OCC(=O)N[C@@H](CSCc3ccccc3)C(=O)O)c12	1	nt	7.2*	25	-3
CO[C@@H]1CN(C)C(=O)c2ccc(NC(=O)Nc3cccc(F)c3)cc2OC[C@@H](C)N(C(=O)Nc2c(C)noc2C)C[C@@H]1C	8	0	0	1	-1
CO[C@@H](CN(C)S(=O)(=O)c1ccc(Cl)cc1)[C@@H](C)CN([C@@H](C)CO)S(=O)(=O)c1cccc(Cl)c1	17	0	0	-3	3
CC=Cc1ccc2n(c1=O)C[C@@H]1[C@@H](CO)[C@H](C(=O)NCCC)[C@H]2N1CC1CCCC1 (mixture of isomers)	-4	0	0	2	nt
O=C(NCc1ccco1)C1CCCN1C(=O)Nc1ccc(Cl)cc1 (configuration not stated)	-7	nt	0	0	2
CCOC(=O)CSc1nc2ccccc2c(=O)n1CC(C)C	5	nt	43*	0	nt
COc1ccc(OCCN2CCN(S(=O)(=O)c3ccccc3C(F)(F)F)CC2)cc1	-5	139*	0	2	-3
Cc1ccc(C(=O)NNC(=O)c2ccc(S(=O)(=O)N3CCCCC3)cc2)cc1	-3	nt	0	5	9.8*
COc1ccc(S(=O)(=O)NCc2ccccn2)cc1NC(=O)c1ccccc1F	1	1	0	2	8.6*
Cc1ccccc1-c1cnc2c(c1)C(=O)N([C@H](C)CO)C[C@H](C)[C@H](CN(C)C(=O)c1ccncc1)O2	-4	0	0	0	3
CCOc1ccc(NC(=O)NC(C)CC)cc1 (configuration not stated)	nt	0	43*	-1	6
O=C(N/N=C/c1ccc(OC(F)F)cc1)c1cc[n+]([O-])cc1	6	8	0	5	-1
Cn1cc(CC(=O)Nc2ccc(Nc3cccnc3)cc2)c2ccccc21	54*	1	0	0	1
C[C@H](CO)N1C[C@H](C)[C@@H](CN(C)Cc2ccccc2)Oc2ccc(NC(=O)Cc3cn(C)c4ccccc34)cc2C1=O	1	0	0	-3	0
SMILES	DENV2 CPE rescue	E-selectin induc	FGF22 binding	ERAP1 HTS inh	F508del corr
CCn1nnc(NC(=O)c2ccc([N+](=O)[O-])o2)n1	-7	nt	43*	-2	0
CCCN1C[C@H](C)[C@@H](OC)CN(C)C(=O)c2ccc(NS(C)(=O)=O)cc2OC[C@H]1C	27*	0	0	1	nt
Cc1noc(C)c1NC(=O)N(C)C[C@@H]1Oc2ncc(C#CC(C)(C)O)cc2C(=O)N([C@H](C)CO)C[C@@H]1C	2	0	0	1	0
O=C1NC[C@@H](CCCCN2C[C@H](Cc3ccccc3)N(CCC3CCCCC3)C(=O)C2=O)N(CCc2ccccc2)C1=O	?	1	0	nt	-1
CC(Oc1ccc(F)cc1)C(=O)Nc1nc(-c2ccccn2)cs1 (configuration not stated)	2	0	0	2	2
COc1ccc(S(=O)(=O)Nc2c(C)nn(C)c2C)cc1Br	31*	0	0	-2	0
O=C(Nc1ccccc1)N1CCCCN2[C@H](C1)[C@@H](c1ccc(-c3ccccc3F)cc1)[C@@H]2CO	33*	0	-1	0	2
O=C(C[C@H]1CC[C@@H]2NC[C@@H](O)COC[C@H]2O1)NCCc1ccncc1	2	1	0	nt	1
CCCNC(=O)Nc1ccc2c(c1)C(=O)N(C)C[C@H](OC)[C@H](C)CN(C(=O)C1CCC1)[C@@H](C)CO2	2	0	0	nt	1
CN(c1ccc(OCC(=O)NCc2cccnc2)cc1)S(=O)(=O)c1ccc(Cl)cc1	4	1	43*	3	-3
C[C@H]1CN([C@@H](C)CO)C(=O)c2cccc(NC(=O)Nc3ccc(C(F)(F)F)cc3)c2O[C@@H]1CN(C)CC1CC1	31*	-1	0	-2	2
CNC(=O)C[C@H]1CC[C@@H]2[C@@H](COc3ccc(NC(=O)c4ccccc4Cl)cc3C(=O)N2C)O1	31*	0	0	-1	1
Cc1noc(C)c1NC(=O)Nc1ccc2c(c1)C(=O)N([C@H](C)CO)C[C@H](C)[C@H](CN(C)C(=O)Nc1ccccc1)OCCCC[C@H](C)O2	68*	0	0	-2	-3
O=C(/C=C/c1cccs1)N1CCCC1	2	0	0	-4	3
O=C(Nc1ccc(F)cc1)N1CC(=O)N2[C@@H](CO)[C@H](c3ccc(C#Cc4ccc(F)cc4)cc3)[C@@H]2C1	5	0	nt	3	0
CN1C(=O)c2cc(NC(=O)C3CCCC3)ccc2OC[C@H]2O[C@@H](CC(=O)NCC(F)(F)F)CC[C@@H]21	-9	0	0	-1	-2
O=C(C[C@@H]1CC[C@@H]2[C@H](COC[C@H](O)CN2C(=O)c2ccccc2)O1)Nc1ccc(-c2ccccc2)cc1	44*	0	nt	0	1
Cc1ccc(SCc2nc(N)nc(Nc3ccccc3C)n2)c(C)c1	3	nt	43*	-2	1
O=C(C[C@@H]1C[C@H]2c3cc(NC(=O)NC4CCCCC4)ccc3O[C@H]2[C@H](CO)O1)NCc1ccccc1	-7	0	0	4	-2
CN1C[C@H]2[C@@H](c3ccccc31)[C@H](CO)N2S(=O)(=O)c1ccccc1	-6	0	0	4	0
CC(C)(C)c1ccc(C(=O)OCC(=O)Nc2sc3c(c2C#N)CCC3)cc1	99*	nt	0	1	-2
